Laboratory results as given in ChEMBL document CHEMBL1155341, “Synthesis and antibacterial activity of 7-(1,2,3,4-tetrahydropyrrolo[1,2-a]pyrazin-7-yl) quinolones” (2009).
Converted amounts (≈) assume the structure as drawn. The source made the active and inactive calls. The rule behind the calls is not given here.

Experiments:
Assay type in all cases: functional
[1] = tested on: Escherichia coli; test: Antibacterial activity against ciprofloxacin susceptible Escherichia coli ATCC 25922 by broth microdilution method
How it was run: (§1)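 Broth microdilution per CLSI (NCCLS M7-A5) guidelines; MIC taken as lowest concentration inhibiting visible growth. Strains are ciprofloxacin-susceptible reference strains.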

[2] = tested on: Streptococcus pneumoniae; test: Antibacterial activity against ciprofloxacin susceptible Streptococcus pneumoniae ATCC 49619 by broth microdilution method; how it was run: as §1
[3] = tested on: Streptococcus pneumoniae; test: Antibacterial activity against ciprofloxacin resistant Streptococcus pneumoniae OC5465 by broth microdilution method
How it was run: (§2)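 MIC determined by broth microdilution following CLSI (formerly NCCLS) M7-A5 guidelines for aerobically growing bacteria. MIC is the lowest compound concentration inhibiting visible growth. Strains are ciprofloxacin-resistant clinical isolates tested within a six-strain abbreviated panel.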

[4] = tested on: Streptococcus pneumoniae; test: Antibacterial activity against ciprofloxacin resistant Streptococcus pneumoniae OC5458 by broth microdilution method; how it was run: as §2
[5] = tested on: Staphylococcus aureus; test: Antibacterial activity against ciprofloxacin susceptible Staphylococcus aureus subsp. aureus ATCC 13709 by broth microdilution method; how it was run: as §1
[6] = tested on: Streptococcus pneumoniae; test: Antibacterial activity against ciprofloxacin resistant Streptococcus pneumoniae OC5462 by broth microdilution method; how it was run: as §2
[7] = tested on: Staphylococcus aureus; test: Antimicrobial activity against Staphylococcus aureus subsp. aureus ATCC 13709 infected in po dosed Swiss Webster mouse treated 1 hr after infection measured fter 3 days; conditions: ATCC 13709, po
How it was run: (§3)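 Female Swiss-Webster mice infected ip with S. aureus ATCC13709; test compound given subcutaneously or orally 1 h post-infection; mortality followed for three days; untreated infected mice served as controls.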

[8] = tested on: Staphylococcus aureus; test: Antimicrobial activity against Staphylococcus aureus subsp. aureus ATCC 13709 infected in sc dosed Swiss Webster mouse treated 1 hr after infection measured fter 3 days; conditions: ATCC 13709, sc; how it was run: as §3

SMILES	MIC [1]	MIC [2]	MIC [3]	MIC [4]	MIC [5]	MIC [6]	ED50 [7]	ED50 [8]
C[C@H]1NCCn2cc(-c3ccc4c(c3OC(F)F)N(C3CC3)CC(C(=O)O)C4=O)cc21 (some centres not stated)	4 µg/mL (≈ 9.27 µM)	1 µg/mL (≈ 2.32 µM)	4 µg/mL (≈ 9.27 µM)	8 µg/mL (≈ 18.5 µM)	0.5 µg/mL (≈ 1.16 µM)	16 µg/mL (≈ 37.1 µM)		
C[C@@H]1NCCn2cc(-c3nc4c(cc3F)C(=O)C(C(=O)O)CN4C3CC3)cc21 (some centres not stated)	8 µg/mL (≈ 20.8 µM)	1 µg/mL (≈ 2.6 µM)	1 µg/mL (≈ 2.6 µM)	8 µg/mL (≈ 20.8 µM)	0.5 µg/mL (≈ 1.3 µM)	8 µg/mL (≈ 20.8 µM)		
COc1c(-c2cc3n(c2)CCN[C@H]3C)c(F)cc2c1N(C1CC1)CC(C(=O)O)C2=O (some centres not stated)	2 µg/mL (≈ 4.84 µM)	0.5 µg/mL (≈ 1.21 µM)	0.5 µg/mL (≈ 1.21 µM)	1 µg/mL (≈ 2.42 µM)	0.12 µg/mL (≈ 0.29 µM)	4 µg/mL (≈ 9.67 µM)		
C[C@@H]1NCCn2cc(-c3c(F)cc4c(c3OC(F)F)N(C3CC3)CC(C(=O)O)C4=O)cc21 (some centres not stated)	1 µg/mL (≈ 2.23 µM)	2 µg/mL (≈ 4.45 µM)	2 µg/mL (≈ 4.45 µM)	2 µg/mL (≈ 4.45 µM)	0.25 µg/mL (≈ 0.556 µM)	8 µg/mL (≈ 17.8 µM)		
COc1c(-c2cc3n(c2)C[C@@H](C)NC3)c(F)cc2c1N(C1CC1)CC(C(=O)O)C2=O (some centres not stated)	1 µg/mL (≈ 2.42 µM)	0.25 µg/mL (≈ 0.605 µM)	0.5 µg/mL (≈ 1.21 µM)	1 µg/mL (≈ 2.42 µM)	0.25 µg/mL (≈ 0.605 µM)	2 µg/mL (≈ 4.84 µM)		
O=C(O)C1CN(C2CC2)c2c(ccc(-c3cc4n(c3)CCNC4)c2OC(F)F)C1=O (configuration not stated)	1 µg/mL (≈ 2.4 µM)	0.5 µg/mL (≈ 1.2 µM)	0.25 µg/mL (≈ 0.599 µM)	inactive	0.06 µg/mL (≈ 0.144 µM)	8 µg/mL (≈ 19.2 µM)		
C[C@H]1COc2c(-c3cc4n(c3)CCNC4)c(F)cc3c2N1CC(C(=O)O)C3=O (some centres not stated)	> 16 µg/mL	2 µg/mL (≈ 5.19 µM)	1 µg/mL (≈ 2.59 µM)	> 16 µg/mL	0.5 µg/mL (≈ 1.3 µM)	> 16 µg/mL		
O=C(O)c1cn(C2CC2)c2cc(N3CCNCC3)c(F)cc2c1=O [CIPROFLOXACIN]	0.03 µg/mL (≈ 0.0905 µM)	1 µg/mL (≈ 3.02 µM)	> 16 µg/mL	> 16 µg/mL	0.12 µg/mL (≈ 0.362 µM)	> 16 µg/mL	10.8 mg/kg	1.4 mg/kg
C[C@H]1Cn2cc(-c3nc4c(cc3F)C(=O)C(C(=O)O)CN4C3CC3)cc2CN1 (some centres not stated)	2 µg/mL (≈ 5.2 µM)	0.5 µg/mL (≈ 1.3 µM)	0.25 µg/mL (≈ 0.65 µM)	8 µg/mL (≈ 20.8 µM)	0.06 µg/mL (≈ 0.156 µM)	8 µg/mL (≈ 20.8 µM)		
C[C@@H]1NCCn2cc(-c3ccc4c(c3OC(F)F)N(C3CC3)CC(C(=O)O)C4=O)cc21 (some centres not stated)	4 µg/mL (≈ 9.27 µM)	1 µg/mL (≈ 2.32 µM)	2 µg/mL (≈ 4.64 µM)	4 µg/mL (≈ 9.27 µM)	0.5 µg/mL (≈ 1.16 µM)	16 µg/mL (≈ 37.1 µM)		
